This note sets out measurements from ChEMBL document CHEMBL4602720, “Degradation versus Inhibition: Development of Proteolysis-Targeting Chimeras for Overcoming Statin-Induced Compensatory Upregulation of 3-Hydroxy-3-methylglutaryl Coenzyme A Reductase” (J Med Chem, 2020).

Active and inactive are the calls of the source.

In data set [1] the target is T1, Protein cereblon/3-hydroxy-3-methylglutaryl-coenzyme A reductase (Homo sapiens) (UniProt P04035+Q96SW2). Description: Protac activity at human Flag-tagged CRBN/T7-tagged HMGCR transfected in Insig-1/Insig-2 deficient Chinese hamster SRD15 cells assessed as induction of HMGCR degradation at 0.01 to 1 uM after 16 hrs by immunoblotting analysis. In short, it runs like this:
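SRD15 cells co-transfected with T7-HMGCR and Flag-CRBN (wild type or YW/AA mutant), then treated with DMSO or 1 μM compound for 16 h; transfected HMGCR measured by immunoblotting.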

Data set [2] concerns the target T2, Protein cereblon/3-hydroxy-3-methylglutaryl-coenzyme A reductase (Cricetulus griseus) (UniProt P00347+G3H338). Description: Protac activity at CRBN/HMGCR in Insig-1/Insig-2 deficient Chinese hamster SRD15 cells assessed as HMGCR level at 1 uM after 16 hrs by immunoblotting analysis (reference value: 1). In short, it runs like this: (§1)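 Dose-response in SRD15 cells in Medium A with 5% FBS, 16 h treatment, DMSO final 0.1% or lower. RIPA lysates immunoblotted for HMGCR. HMGCR densitometry normalized to actin, with the DMSO group set to 1. Three repeats. DC50 is taken from a dose-response fit of the semi-quantitative blots, mean of 3 independent experiments.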

For data set [3], the target named is T1, Protein cereblon/3-hydroxy-3-methylglutaryl-coenzyme A reductase (Homo sapiens). Description: Protac activity at human Flag-tagged CRBN/T7-tagged HMGCR expressed in Chinese hamster SRD15 cells transfected with HA-tagged ubiquitin assessed as increase in HMGCR immunoprecipitation 1 uM preincubated for 16 hrs followed by MG132 addition addition and measured after 5 hrs by Western blot analysis. The data set is classed as cell-based. On the technique in general: Immunoblotting shows a protein as a band on a membrane.

Data set [4] has as its target T2, Protein cereblon/3-hydroxy-3-methylglutaryl-coenzyme A reductase (Cricetulus griseus). Description: Protac activity at CRBN/HMGCR in Insig-1/Insig-2 deficient Chinese hamster SRD15 cells assessed as HMGCR level at 0.1 uM after 16 hrs by immunoblotting analysis (reference value: 1). A digest of the protocol:
as §1

Data set [5] concerns the target T1, Protein cereblon/3-hydroxy-3-methylglutaryl-coenzyme A reductase (Homo sapiens). Put plainly: Protac activity at human Flag-tagged CRBN/Myc-tagged HMGCR expressed in HEK293T cells assessed as induction of HMGCR immunoprecipitation 1 uM preincubated for 16 hrs followed by atorvastatin addition addition and measured after 5 hrs in presence of MG132 by Western blot analysis. The class given is cell-based. The settings on record: HEK-293T.

In data set [6] the target is T2, Protein cereblon/3-hydroxy-3-methylglutaryl-coenzyme A reductase (Cricetulus griseus). Description: (§2) Protac activity at CRBN/HMGCR in Insig-1/Insig-2 deficient Chinese hamster SRD15 cells assessed as induction of HMGCR degradation after 16 hrs by immunoblotting analysis. In short, it runs like this:
(§3)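 SRD15 cells treated with compound at varying concentrations for 16 h, final DMSO ≤0.1%; RIPA lysates (Lowry protein) immunoblotted for HMGCR, densitometry normalized to actin, DMSO set to 1; DC50 = concentration giving 50% loss versus DMSO, fitted to dose-response curve, mean of 3 independent experiments.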

In data set [7] the target is T3, Protein cereblon/3-hydroxy-3-methylglutaryl-coenzyme A reductase (Cricetulus griseus, UniProt P00347+G3H338).
T3 sequence (P00347 whole entry): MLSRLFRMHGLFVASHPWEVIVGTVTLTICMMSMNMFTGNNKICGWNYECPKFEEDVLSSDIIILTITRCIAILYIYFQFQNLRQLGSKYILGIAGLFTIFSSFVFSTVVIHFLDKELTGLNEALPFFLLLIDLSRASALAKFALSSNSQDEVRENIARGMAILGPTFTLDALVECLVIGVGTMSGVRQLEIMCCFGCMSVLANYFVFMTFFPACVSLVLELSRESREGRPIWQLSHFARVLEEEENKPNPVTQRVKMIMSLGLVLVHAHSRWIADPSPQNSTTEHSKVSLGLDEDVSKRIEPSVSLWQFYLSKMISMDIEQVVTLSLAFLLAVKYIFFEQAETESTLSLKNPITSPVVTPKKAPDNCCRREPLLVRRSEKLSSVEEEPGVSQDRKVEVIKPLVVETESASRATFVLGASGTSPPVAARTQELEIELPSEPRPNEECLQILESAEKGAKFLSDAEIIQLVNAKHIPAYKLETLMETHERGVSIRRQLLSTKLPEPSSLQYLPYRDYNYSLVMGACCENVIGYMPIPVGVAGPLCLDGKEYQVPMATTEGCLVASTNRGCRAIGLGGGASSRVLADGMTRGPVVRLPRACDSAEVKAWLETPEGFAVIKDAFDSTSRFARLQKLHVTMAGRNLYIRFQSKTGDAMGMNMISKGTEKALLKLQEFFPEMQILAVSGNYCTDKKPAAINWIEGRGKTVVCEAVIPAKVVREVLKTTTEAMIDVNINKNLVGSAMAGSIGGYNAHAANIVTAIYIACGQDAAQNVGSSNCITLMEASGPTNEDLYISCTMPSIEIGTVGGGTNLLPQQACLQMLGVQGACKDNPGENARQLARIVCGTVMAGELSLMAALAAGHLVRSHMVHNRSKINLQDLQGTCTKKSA
T3 sequence (G3H338 whole entry): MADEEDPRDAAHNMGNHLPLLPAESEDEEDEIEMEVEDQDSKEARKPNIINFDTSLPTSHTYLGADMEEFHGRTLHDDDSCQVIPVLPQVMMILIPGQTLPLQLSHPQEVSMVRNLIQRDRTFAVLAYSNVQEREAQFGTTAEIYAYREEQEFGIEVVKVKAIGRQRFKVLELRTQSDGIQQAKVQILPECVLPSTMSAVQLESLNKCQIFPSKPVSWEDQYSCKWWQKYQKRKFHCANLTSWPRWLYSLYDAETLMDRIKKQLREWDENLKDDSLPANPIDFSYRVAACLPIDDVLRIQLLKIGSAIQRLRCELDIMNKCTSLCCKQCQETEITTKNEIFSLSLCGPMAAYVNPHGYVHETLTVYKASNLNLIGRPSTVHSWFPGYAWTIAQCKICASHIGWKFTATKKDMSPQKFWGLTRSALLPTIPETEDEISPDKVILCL
The data set is described as §2. A digest of the protocol:
as §3

The nature of data set [8]: Effect on HMGCR mRNA expression in Chinese hamster SRD15 cells at 1 uM after 16 hrs by quantitative real-time PCR analysis. The data set is classed as ADME, Cricetulus griseus. A digest of the protocol:
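SRD15 cells (Insig-1/Insig-2-deficient CHO-7) in Medium A with 5% FBS, compound for 16 h; Hmgcr mRNA by quantitative real-time PCR in triplicate, comparative CT method normalized to hamster GAPDH, control defined as 1; mean ± s.d., n = 3 independent experiments.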
On the technique in general: Real-time PCR tracks product formation cycle by cycle.

Data set [9] has as its target T1, Protein cereblon/3-hydroxy-3-methylglutaryl-coenzyme A reductase (Homo sapiens). Put plainly: Protac activity at human Flag-tagged CRBN/Myc-tagged HMGCR expressed in HEK293T cells assessed as induction of HMGCR immunoprecipitation at 1 uM preincubated for 16 hrs followed by MG132 addition addition and measured after 5 hrs in presence of MG132 by Western blot analysis. The data set is classed as cell-based. Conditions: HEK-293T.

The subject of data set [10] is Huh-7. Description: Inhibition of cholesterol biosynthesis in human HuH7 cells preincubated for 14 hrs and followed by addition of 14C-acetate and measured after 2 hrs by TL method. The class given is functional, cell-based. A digest of the protocol:
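Sterol-depleted Huh7 cells (Medium B plus 5% lipoprotein-deficient serum) treated at varying concentrations for 14 h, pulse-labelled with ¹⁴C-acetate 1 μCi/μL for 2 h, washed, lysed in 0.1 M NaOH; lipids separated by TLC, ¹⁴C-cholesterol read by phosphorimager, DMSO set to 1.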

T1 sequence (P04035 whole entry, looked up): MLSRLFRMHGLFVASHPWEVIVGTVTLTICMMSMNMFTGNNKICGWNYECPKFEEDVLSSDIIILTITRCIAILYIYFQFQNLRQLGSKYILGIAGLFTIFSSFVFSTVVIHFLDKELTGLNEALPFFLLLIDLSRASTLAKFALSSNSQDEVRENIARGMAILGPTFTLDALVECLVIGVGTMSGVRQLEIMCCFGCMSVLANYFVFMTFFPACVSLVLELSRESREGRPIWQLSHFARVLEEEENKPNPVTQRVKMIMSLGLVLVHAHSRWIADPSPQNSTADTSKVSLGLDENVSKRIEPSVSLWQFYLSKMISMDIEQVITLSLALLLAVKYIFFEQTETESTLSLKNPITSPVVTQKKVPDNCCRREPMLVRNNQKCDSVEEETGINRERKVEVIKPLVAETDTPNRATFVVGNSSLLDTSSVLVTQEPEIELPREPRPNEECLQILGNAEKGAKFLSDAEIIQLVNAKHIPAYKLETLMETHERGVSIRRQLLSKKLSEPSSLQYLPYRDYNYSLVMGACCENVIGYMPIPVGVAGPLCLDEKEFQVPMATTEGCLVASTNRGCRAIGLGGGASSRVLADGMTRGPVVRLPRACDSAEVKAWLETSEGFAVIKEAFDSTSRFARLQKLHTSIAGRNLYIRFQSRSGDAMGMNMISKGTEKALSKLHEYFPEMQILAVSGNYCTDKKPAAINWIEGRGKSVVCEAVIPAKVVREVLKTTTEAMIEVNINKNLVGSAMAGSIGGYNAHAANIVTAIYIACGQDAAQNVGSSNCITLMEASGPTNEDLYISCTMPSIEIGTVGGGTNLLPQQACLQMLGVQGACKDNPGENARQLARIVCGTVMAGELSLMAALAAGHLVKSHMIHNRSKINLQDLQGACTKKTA
T1 sequence (Q96SW2 whole entry, looked up): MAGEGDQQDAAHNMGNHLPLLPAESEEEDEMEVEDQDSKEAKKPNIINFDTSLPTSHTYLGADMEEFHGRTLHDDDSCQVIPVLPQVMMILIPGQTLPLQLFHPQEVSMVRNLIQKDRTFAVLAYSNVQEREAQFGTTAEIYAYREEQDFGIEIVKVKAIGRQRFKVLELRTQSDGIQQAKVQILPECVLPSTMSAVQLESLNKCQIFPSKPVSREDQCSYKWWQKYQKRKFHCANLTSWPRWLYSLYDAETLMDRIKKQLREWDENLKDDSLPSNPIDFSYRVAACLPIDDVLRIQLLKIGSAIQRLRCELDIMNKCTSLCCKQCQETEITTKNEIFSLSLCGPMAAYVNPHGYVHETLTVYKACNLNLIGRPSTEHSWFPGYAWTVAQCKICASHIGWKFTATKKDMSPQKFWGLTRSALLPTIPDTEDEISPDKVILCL

With `CC(C)c1c(C(=O)Nc2ccccc2)c(-c2cccc(OCCCc3cn(CCOCCOCCOCCOCCNc4cccc5c4C(=O)N(C4CCC(=O)NC4=O)C5=O)nn3)c2)c(-c2ccc(F)cc2)n1CC[C@@H](O)C[C@@H](O)CC(=O)O` (stereo not given in full), the result in [1], in [3] and in [9] was Active. Moreover, the fold change (FC) in [2] was 0.3 to 0.6; in data set [4], 0.6. The outcome in data set [5] was inactive. Moreover, the results for the Activity result in data set [6] and in data set [8] were “Dose-dependent effect” and “Non-Toxic”, respectively. The DC50 in data set [7] was 100 nM. Further, the inhibition entry in data set [10] was “Active”.

The term DC50 denotes the concentration at which degradation of the target reaches its halfway point.
